Measured values: ChEMBL document CHEMBL1212759, “Antifungal activity of colistin against mucorales species in vitro and in a murine model of Rhizopus oryzae pulmonary infection” (Antimicrob Agents Chemother, 2010)
Activity calls are given as the source filed them. No cut-off for these calls is given here.

Experiments:
[1] = test system: Cunninghamella bertholletiae; experiment: Antimicrobial activity against Cunninghamella bertholletiae isolate 5633 after 24 hrs in yeast nitrogen base complete medium by broth microdilution method; format: functional, organism-based
In short: (§1)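 Broth microdilution in YNB complete medium with colistin at 128 to 0.12 μg/ml. Freshly collected spores were inoculated at 0.5 × 10^4 to 4 × 10^4 cells/ml and incubated 24 h at 37°C. MIC was read visually as the lowest concentration with complete (100%) growth inhibition.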

[2] = test system: Cunninghamella bertholletiae; experiment: Antimicrobial activity against Cunninghamella bertholletiae isolate 5633 after 24 hrs in RMPI 1640 medium by broth microdilution method; format: functional, organism-based
In short: (§2)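 Colistin was serially diluted from 64 to 0.06 μg/ml in RPMI 1640 with glucamine and without bicarbonate. Fresh spores from 48–72 h YAG plates were added at 0.5 × 10^4 to 4 × 10^4 cells/ml. Plates were incubated 24 h at 37°C. MIC was read visually as the lowest concentration giving 100% growth inhibition.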

[3] = test system: Rhizopus arrhizus; experiment: Antimicrobial activity against Rhizopus oryzae at 8 ug/disk after 24 hrs by disk diffusion method; format: functional, organism-based
In short: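 Paper disks loaded with 8, 16 or 32 μg colistin were placed on agar plates inoculated with 200 μl of a 10^6 cells/ml R. oryzae spore suspension. After 24 h at 37°C, the diameter of the inhibition zone was measured.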

[4] = test system: Cunninghamella bertholletiae; experiment: Antimicrobial activity against Cunninghamella bertholletiae isolate 6694 after 24 hrs in RMPI 1640 medium by broth microdilution method; format: functional, organism-based; in short: as §2
[5] = test system: Rhizopus arrhizus; experiment: Antimicrobial activity against Rhizopus oryzae isolate 6725 after 24 hrs in RMPI 1640 medium by broth microdilution method; format: functional, organism-based
In short: (§3)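 Broth microdilution in RPMI 1640 with […], without bicarbonate. Colistin was serially diluted 64 to 0.06 μg/ml. Spores came from YAG plates grown 48–72 h at 37°C, were filtered and counted, and were inoculated at 0.5 × 10^4 to 4 × 10^4 cells/ml. Plates were incubated 24 h at 37°C. MIC was read visually as the lowest concentration giving 100% growth inhibition.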

[6] = test system: Rhizopus homothallicus; experiment: Antimicrobial activity against Rhizopus homothallicus isolate 5910 after 24 hrs in yeast nitrogen base complete medium by broth microdilution method; format: functional; in short: as §1
[7] = test system: Rhizopus microsporus; experiment: Antimicrobial activity against Rhizopus microsporus isolate 6164 after 24 hrs in RMPI 1640 medium by broth microdilution method; format: functional; in short: as §2
[8] = test system: Rhizopus arrhizus; experiment: Antimicrobial activity against Rhizopus oryzae isolate 6093 after 24 hrs in yeast nitrogen base complete medium by broth microdilution method; format: functional, organism-based
In short: (§4)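 Microdilution was done in yeast nitrogen base complete medium, with colistin serially diluted 128 to 0.12 μg/ml. Spores were harvested from YAG plates (48–72 h, 37°C), washed, filtered and counted, then added at 0.5 × 10^4 to 4 × 10^4 cells/ml. After 24 h at 37°C, MIC was taken visually as the lowest concentration with complete growth inhibition.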

[9] = test system: Rhizopus homothallicus; experiment: Antimicrobial activity against Rhizopus homothallicus isolate 5910 after 24 hrs in RMPI 1640 medium by broth microdilution method; format: functional; in short: as §2
[10] = test system: Mucor circinelloides; experiment: Ratio of MFC to MIC for Mucor circinelloides isolate 4480 after 24 hrs in RMPI 1640 medium by broth microdilution method; format: functional, organism-based
In short: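 RPMI 1640 microdilution with colistin at 64 to 0.06 μg/ml and spores at 0.5 × 10^4 to 4 × 10^4 cells/ml, incubated 24 h at 37°C. MIC was read visually as 100% inhibition. For MFC, 20 μl from clear wells and from the last growth well were subcultured onto YAG. MFC was the lowest concentration giving fewer than three colonies at 24 h (≥99.9% killing). The line reports the MFC/MIC ratio.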

[11] = test system: Rhizopus arrhizus; experiment: Antimicrobial activity against Rhizopus oryzae assessed as vacuolar and plasma membrane damage at 32 ug/ml by FM4-64 staining; format: functional, organism-based
In short: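 Germlings at 5 × 10^6/ml were loaded with 5 μM FM4-64 in RPMI 1640 for 30 min at 30°C in the dark. After washing in PBS, they were exposed to colistin at the MIC and MFC, or drug-free RPMI, for 60 min at 37°C. Membranes were viewed by fluorescence microscopy with a rhodamine filter.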

[12] = test system: Rhizopus arrhizus; experiment: Antimicrobial activity against Rhizopus oryzae isolate 5799 after 24 hrs in RMPI 1640 medium by broth microdilution method; format: functional, organism-based; in short: as §2
[13] = test system: Rhizopus; experiment: Antimicrobial activity against Rhizopus sp. isolate 4523 after 24 hrs in RMPI 1640 medium by broth microdilution method; format: functional, organism-based; in short: as §3
[14] = test system: Rhizopus arrhizus; experiment: Antimicrobial activity against Rhizopus oryzae isolate 4153 after 24 hrs in RMPI 1640 medium by broth microdilution method; format: functional, organism-based; in short: as §2
[15] = test system: Rhizopus arrhizus; experiment: Antimicrobial activity against Rhizopus oryzae assessed as plasma membrane disruption-related ATP release at 8 ug/ml after 30 mins by Cell Titer-Glo luminescent assay; format: functional, organism-based
In short: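 Spores at 10^7 cells/ml in RPMI 1640 were germinated about 6 h at 37°C. Germlings were resuspended in RPMI with colistin at 8 or 32 μg/ml, or drug-free, and shaken at 37°C. Supernatants taken at 5, 30, 60 and 90 min were assayed for released ATP by CellTiter-Glo luminescence.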

[16] = test system: Cunninghamella bertholletiae; experiment: Antimicrobial activity against Cunninghamella bertholletiae isolate 6694 after 24 hrs in yeast nitrogen base complete medium by broth microdilution method; format: functional, organism-based; in short: as §1
[17] = test system: Rhizopus; experiment: Antimicrobial activity against […] isolate 6254 after 24 hrs in yeast nitrogen base complete medium by broth microdilution method; format: functional, organism-based; in short: as §1
[18] = test system: Mucor circinelloides; experiment: Antimicrobial activity against Mucor circinelloides isolate 5904 after 24 hrs in yeast nitrogen base complete medium by broth microdilution method; format: functional, organism-based; in short: as §1
[19] = test system: Rhizopus arrhizus; experiment: Antimicrobial activity against Rhizopus oryzae isolate 3140 after 24 hrs in RMPI 1640 medium by broth microdilution method; format: functional, organism-based; in short: as §2
[20] = test system: Rhizopus; experiment: Antimicrobial activity against Rhizopus sp. isolate 4523 after 24 hrs in yeast nitrogen base complete medium by broth microdilution method; format: functional, organism-based; in short: as §4
[21] = test system: Rhizopus arrhizus; experiment: Antimicrobial activity against Rhizopus oryzae assessed as reduction in hyphal viability at 8 ug/ml after 24 hrs by XTT assay; format: functional, organism-based
In short: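 R. oryzae mycelia were shaken at 37°C in RPMI 1640 with colistin, amphotericin B or both; drug-free RPMI served as control. At 0, 2, 6 and 24 h, pellets received XTT (1 mg) plus menadione (0.17 mg) in 1 ml PBS for 1 h at 37°C, then OD405 was read. Viability is drug OD405 divided by control OD405; at least three experiments.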

[22] = test system: Mucor circinelloides; experiment: Antimicrobial activity against Mucor circinelloides isolate 4480 after 24 hrs in RMPI 1640 medium by broth microdilution method; format: functional, organism-based; in short: as §2
[23] = test system: Mucor circinelloides; experiment: Antimicrobial activity against Mucor circinelloides isolate 4818 after 24 hrs in RMPI 1640 medium by broth microdilution method; format: functional, organism-based; in short: as §2

## COLISTIN
[1]
  MFC: > 128 µg/mL
  MIC: 128 µg/mL
[2]
  MFC: 64 µg/mL
  MIC: 16 µg/mL
[3]
  inhibition zone (IZ): 18 mm
[4]
  MFC: 64 µg/mL
  MIC: 16 µg/mL
[5]
  MFC: 32 µg/mL
  MIC: 16 µg/mL
[6]
  MFC: > 128 µg/mL
  MIC: 128 µg/mL
[7]
  MFC: 64 µg/mL
  MIC: 32 µg/mL
[8]
  MFC: > 128 µg/mL
  MIC: 128 µg/mL
[9]
  MFC: 32 µg/mL
  MIC: 32 µg/mL
[10]
  Ratio: 2
[11]
  Activity: Active
[12]
  MFC: 32 µg/mL
  MIC: 8 µg/mL
[13]
  MFC: 64 µg/mL
  MIC: 16 µg/mL
[14]
  MFC: 64 µg/mL
  MIC: 16 µg/mL
[15]
  Activity: Active
[16]
  MFC: > 128 µg/mL
  MIC: 128 µg/mL
[17]
  MFC: > 128 µg/mL
  MIC: 128 µg/mL
[18]
  MFC: > 128 µg/mL
  MIC: 128 µg/mL
[19]
  MFC: 32 µg/mL
  MIC: 16 µg/mL
[20]
  MFC: > 128 µg/mL
  MIC: 128 µg/mL
[21]
  inhibition: inactive
[22]
  MFC: 32 µg/mL
  MIC: 16 µg/mL
[23]
  MFC: 32 µg/mL
  MIC: 32 µg/mL
